{"source": "paper PMC4437839", "about": "(Chemical research in toxicology, 2015)", "key": {"[1]": {"target": "albumin in human hepatocytes culture (Homo sapiens, UniProt P02768)", "sequence (P02768 25-609)": "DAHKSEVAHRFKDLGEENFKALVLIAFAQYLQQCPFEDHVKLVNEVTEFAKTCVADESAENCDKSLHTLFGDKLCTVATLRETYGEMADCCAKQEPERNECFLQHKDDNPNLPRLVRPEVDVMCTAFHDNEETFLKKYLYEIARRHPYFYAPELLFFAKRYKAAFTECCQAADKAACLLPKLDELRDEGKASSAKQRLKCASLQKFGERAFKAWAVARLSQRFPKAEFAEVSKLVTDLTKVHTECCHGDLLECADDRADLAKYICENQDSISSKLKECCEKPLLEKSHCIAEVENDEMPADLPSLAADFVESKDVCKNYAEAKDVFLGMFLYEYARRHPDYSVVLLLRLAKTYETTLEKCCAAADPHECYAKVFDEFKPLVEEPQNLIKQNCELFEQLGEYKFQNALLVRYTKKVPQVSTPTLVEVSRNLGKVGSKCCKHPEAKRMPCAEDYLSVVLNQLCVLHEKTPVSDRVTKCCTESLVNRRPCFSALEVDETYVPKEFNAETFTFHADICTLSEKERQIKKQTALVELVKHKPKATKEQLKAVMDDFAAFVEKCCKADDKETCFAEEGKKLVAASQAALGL", "assay": "Albumin PhIP adducts and Cys34SO3H in human hepatocytes", "assay_type": "cell-based", "method_in_brief": "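Primary human hepatocytes (two-step collagenase perfusion) seeded at 3×10^6 viable cells/19.5-cm2 dish in Williams' medium with βME-pre-reduced human albumin (1 g/L) replacing FCS; exposed 24 h to PhIP or 1:1 PhIP:[2H5]-PhIP (50 µM). Medium albumin ethyl acetate-extracted, ethanol-precipitated, kit-isolated, desalted; trypsin/chymotrypsin digested (37 °C, 20 h); C18 SPE; mass-tag data-dependent, then targeted UPLC-ESI/MS2.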"}, "Hb": {"test_system": "Hb", "conditions": "humans, radiolabelled 14C-PhIP; cited from earlier work"}, "albumin": {"test_system": "albumin", "conditions": "humans; cited from earlier work"}, "2′-Deoxyguanosine (dG)": {"test_system": "2′-Deoxyguanosine (dG)", "assay": "Trapping reactive N-oxidized electrophiles of PhIP with dG", "conditions": "42 nmol, dG 1 mg/mL, pH 8.0, 37 °C, 1 h; total ion counts at MS3 (Fig. 3)"}, "albumin in human plasma": {"target": "albumin in human plasma (Homo sapiens, UniProt P02768)", "sequence (P02768 25-609)": "as above", "conditions": "for level of LQQC*[SOPhIP]PF formed, comparison between the three metabolites: albumin in human plasma or commercial human albumin, p=0.231, one-way ANOVA; for LQQC*[SO2PhIP]PFEDHVK levels, N-acetoxy-PhIP versus HONH-PhIP: human plasma, p>0.05, t-test"}, "SULT1A1": {"test_system": "SULT1A1", "conditions": "cited from earlier work"}, "NAT2": {"test_system": "NAT2", "conditions": "cited from earlier work"}, "NAT1": {"test_system": "NAT1", "conditions": "cited from earlier work"}, "[2]": {"conditions": "N-sulfooxy-PhIP modified albumin, unpublished observations"}}, "note": "Entries after “also recorded” stand apart in the source; their conditions may differ.", "data": [{"smiles": "Cn1c(N)nc2ncc(-c3ccccc3)cc21", "note": "[PhIP, 2-amino-1-methyl-6-phenylimidazo[4,5-b]pyridine]", "values": [{"measurement": "PhIP and 5-HO-PhIP in the proteolytic digests of albumin", "setting": "[1]; PhIP 50 µM, 24 h (Figs. 8A, 8B)", "result": "detected"}, {"measurement": "Y*[desaminoPhIP]TK (Tyr411) and LQQC*[desaminoPhIP]PF (Cys34) adducts", "setting": "[1]; PhIP 50 µM, tryptic/chymotryptic digest (Fig. 9)", "result": "both adducts were identified"}, {"measurement": "albumin-PhIP peptide adducts at Cys34 or Trp214", "setting": "[1]; PhIP or PhIP:[2H5]-PhIP 50 µM, 24 h, data-dependent and targeted MS2", "result": "failed to detect; also recorded: below the limit of detection"}, {"measurement": "LQQC*[SO2PhIP]PFEDHVK after m-CPBA oxidation of albumin", "setting": "[1]; albumin isolated from hepatocytes, targeted MS2", "result": "failed to detect; also recorded: not detected"}, {"measurement": "PhIP binding to Hb", "setting": "Hb", "result": "very low"}, {"measurement": "binding of PhIP to albumin", "setting": "albumin", "result": "up to several percent of the ingested dose"}]}, {"smiles": "CC(=O)ONc1nc2ncc(-c3ccccc3)cc2n1C", "note": "[N-acetoxy-PhIP, N-(acetyloxy)-2-amino-1-methyl-6-phenylimidazo[4,5-b]pyridine, reference compound]", "values": [{"measurement": "relative amount of dG-C8-PhIP formation", "setting": "2′-Deoxyguanosine (dG)", "result": "greatest amount"}, {"measurement": "level of LQQC*[SOPhIP]PF formed, comparison between the three metabolites", "setting": "albumin in human plasma", "result": "no statistically significant difference"}, {"measurement": "LQQC*[SO2PhIP]PFEDHVK levels, N-acetoxy-PhIP versus HONH-PhIP", "setting": "albumin in human plasma", "result": "no significant difference"}]}, {"smiles": "Cn1c(NO)nc2ncc(-c3ccccc3)cc21", "note": "[HONH-PhIP, 2-hydroxyamino-1-methyl-6-phenylimidazo[4,5-b]pyridine]", "values": [{"measurement": "bioactivation by SULT1A1", "setting": "SULT1A1", "result": "highly effective"}, {"measurement": "relative amount of dG-C8-PhIP formation", "setting": "2′-Deoxyguanosine (dG)", "result": "lastly"}, {"measurement": "bioactivation by NAT2", "setting": "NAT2", "result": "poorly bioactivated"}, {"measurement": "level of LQQC*[SOPhIP]PF formed, comparison between the three metabolites", "setting": "albumin in human plasma", "result": "no statistically significant difference"}, {"measurement": "LQQC*[SO2PhIP]PFEDHVK levels, N-acetoxy-PhIP versus HONH-PhIP", "setting": "albumin in human plasma", "result": "no significant difference"}, {"measurement": "bioactivation by NAT1", "setting": "NAT1", "result": "poorly bioactivated"}]}, {"smiles": "Cn1c(NOS(=O)(=O)O)nc2ncc(-c3ccccc3)cc21", "note": "[N-sulfooxy-PhIP, N-sulfooxy-2-amino-1-methyl-6-phenylimidazo[4,5-b]pyridine]", "values": [{"measurement": "relative amount of dG-C8-PhIP formation", "setting": "2′-Deoxyguanosine (dG)", "result": "lower level"}, {"measurement": "level of W[PhIP] adduct relative to signal of C[SO2PhIP]", "setting": "albumin in human plasma; 3-enzyme digest, ion counts (Fig. 7)", "result": "about half"}, {"measurement": "ion counts of H[PhIP], fold lower than counts of W[PhIP]", "setting": "albumin in human plasma; [2]", "result": 5, "unit": "folder"}, {"measurement": "ion counts of H[PhIP], fold lower than ion counts of C[SO2PhIP]", "setting": "albumin in human plasma; [2]", "result": 10, "unit": "fold"}, {"measurement": "level of LQQC*[SOPhIP]PF formed, comparison between the three metabolites", "setting": "albumin in human plasma", "result": "no statistically significant difference"}, {"measurement": "level of Trp[PhIP] relative to N-acetoxy-PhIP or HONH-PhIP treated human plasma", "setting": "albumin in human plasma; pronase E/leucine aminopeptidase/prolidase digest, ion counts (Fig. 7B)", "result": 3, "unit": "x"}]}]}
